According to ChEMBL document CHEMBL2417509, “Synthesis and biological evaluation of prodigiosene conjugates of porphyrin, estrone and 4-hydroxytamoxifen” (2013):

Key:
Format in all cases: functional
[1] = system: PC-3; test: Cytotoxicity against human PC3 cells after 2 days by sulforhodamine B assay; conditions: PC-3, 48 h
Procedure, shortened: (§1)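 NCI60 multi-dose screen, 59 human tumour lines available. Cells exposed to compound across a 5-log mol/L concentration range for 2 days, then fixed and stained with sulphorhodamine B, optical density read. Growth inhibition calculated against time-zero control and untreated cells. GI50 derived from the dose series, average of two replicates.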

[2] = system: SN12C; test: Cytotoxicity against human SN12C cells after 2 days by sulforhodamine B assay; conditions: 48 h; procedure, shortened: as §1
[3] = system: CAKI-1; test: Cytotoxicity against human CAKI-1 cells after 2 days by sulforhodamine B assay; conditions: CAKI-1, 48 h; procedure, shortened: as §1
[4] = system: ACHN; test: Cytotoxicity against human ACHN cells after 2 days by sulforhodamine B assay; conditions: 48 h; procedure, shortened: as §1
[5] = system: 786-0; test: Cytotoxicity against human 786-0 cells after 2 days by sulforhodamine B assay; conditions: 786-0, 48 h; procedure, shortened: as §1
[6] = Cytotoxicity against human NCI-ADR-RES cells after 2 days by sulforhodamine B assay; conditions: 48 h; procedure, shortened: as §1
[7] = system: OVCAR-4; test: Cytotoxicity against human OVCAR4 cells after 2 days by sulforhodamine B assay; conditions: OVCAR-4, 48 h; procedure, shortened: as §1
[8] = system: UACC-62; test: Cytotoxicity against human UACC62 cells after 2 days by sulforhodamine B assay; conditions: UACC-62, 48 h
Procedure, shortened: (§2)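 NCI DTP NCI60 multi-dose screen (59 human tumour lines available). Cells exposed to compound over a 5-log mol/L concentration range for 2 days, then fixed and stained with sulphorhodamine B, with optical density read. Growth inhibition calculated relative to time-zero cells and untreated cells, giving GI50 (half-maximal growth inhibition concentration). Average of two replicates.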

[9] = system: UACC-257; test: Cytotoxicity against human UACC257 cells after 2 days by sulforhodamine B assay; conditions: UACC-257, 48 h; procedure, shortened: as §2
[10] = system: SK-MEL-28; test: Cytotoxicity against human SK-MEL-28 cells after 2 days by sulforhodamine B assay; conditions: SK-MEL-28, 48 h; procedure, shortened: as §1
[11] = system: Malme-3M; test: Cytotoxicity against human MALME-3M cells after 2 days by sulforhodamine B assay; conditions: 48 h; procedure, shortened: as §1
[12] = system: SNB-75; test: Cytotoxicity against human SNB75 cells after 2 days by sulforhodamine B assay; conditions: SNB-75, 48 h; procedure, shortened: as §2
[13] = system: SF-295; test: Cytotoxicity against human SF295 cells after 2 days by sulforhodamine B assay; conditions: SF-295, 48 h; procedure, shortened: as §1
[14] = system: HT-29; test: Cytotoxicity against human HT-29 cells after 2 days by sulforhodamine B assay; conditions: HT-29, 48 h; procedure, shortened: as §1
[15] = system: HCT-15; test: Cytotoxicity against human HCT15 cells after 2 days by sulforhodamine B assay; conditions: HCT-15, 48 h; procedure, shortened: as §1
[16] = system: HCT-116; test: Cytotoxicity against human HCT116 cells after 2 days by sulforhodamine B assay; conditions: HCT-116, 48 h; procedure, shortened: as §1
[17] = system: HCC 2998; test: Cytotoxicity against human HCC2998 cells after 2 days by sulforhodamine B assay; conditions: HCC 2998, 48 h; procedure, shortened: as §1
[18] = system: COLO 205; test: Cytotoxicity against human COLO205 cells after 2 days by sulforhodamine B assay; conditions: COLO 205, 48 h; procedure, shortened: as §1
[19] = system: NCI-H460; test: Cytotoxicity against human NCI-H460 cells after 2 days by sulforhodamine B assay; conditions: NCI-H460, 48 h; procedure, shortened: as §1
[20] = system: NCI-H322M; test: Cytotoxicity against human NCI-H322M cells after 2 days by sulforhodamine B assay; conditions: 48 h; procedure, shortened: as §1
[21] = system: NCI-H226; test: Cytotoxicity against human NCI-H226 cells after 2 days by sulforhodamine B assay; conditions: NCI-H226, 48 h; procedure, shortened: as §1
[22] = system: A549; test: Cytotoxicity against human A549/ATCC cells after 2 days by sulforhodamine B assay; conditions: A549, 48 h; procedure, shortened: as §1
[23] = system: SR; test: Cytotoxicity against human SR cells after 2 days by sulforhodamine B assay; conditions: 48 h; procedure, shortened: as §2
[24] = system: MOLT-4; test: Cytotoxicity against human MOLT4 cells after 2 days by sulforhodamine B assay; conditions: MOLT-4, 48 h; procedure, shortened: as §1
[25] = system: CCRF-CEM; test: Cytotoxicity against human CCRF-CEM cells after 2 days by sulforhodamine B assay; conditions: 48 h; procedure, shortened: as §1
[26] = Cytotoxicity against human Hs578T cells after 2 days by sulforhodamine B assay; conditions: Hs-578T, 48 h; procedure, shortened: as §1
[27] = system: MDA-MB-231; test: Cytotoxicity against human MDA-MB-231 cells after 2 days by sulforhodamine B assay; conditions: MDA-MB-231, 48 h; procedure, shortened: as §1
[28] = system: MCF7; test: Cytotoxicity against human MCF7 cells after 2 days by sulforhodamine B assay; conditions: MCF7, 48 h; procedure, shortened: as §1
[29] = system: DU-145; test: Cytotoxicity against human DU145 cells after 2 days by sulforhodamine B assay; conditions: DU-145, 48 h; procedure, shortened: as §1
[30] = system: UO-31; test: Cytotoxicity against human UO31 cells after 2 days by sulforhodamine B assay; conditions: UO-31, 48 h; procedure, shortened: as §2
[31] = read-out: LC50 (the source's name)

**Q.** With COc1cc(-c2ccc[nH]2)[nH]c1/C=C1\N=C(C)C(C(=O)CCC(=O)Oc2ccc3c(c2)CC[C@@H]2[C@@H]3CC[C@]3(C)C(=O)CC[C@@H]23)=C1C as the compound, how does the GI50 [1] read?
**A.** 7.45 µM

**Q.** What about the LC50 (concentration killing 50% of cells) [1] of the same compound?
**A.** > 100 µM

**Q.** What about the TGI [1] of the same compound?
**A.** > 100 µM

**Q.** And the GI50 [2]?
**A.** 5.21 µM

**Q.** What about the TGI [2] of the same compound?
**A.** > 100 µM

**Q.** What about the CC50 [2, 31] of the same compound?
**A.** > 100 µM

**Q.** What about the GI50 [3] of the same compound?
**A.** 9.05 µM

**Q.** What about the LC50 (concentration killing 50% of the cells present at time zero) [3] of the same compound?
**A.** > 100 µM

**Q.** And the TGI [3]?
**A.** > 100 µM

**Q.** And the GI50 [4]?
**A.** 5.83 µM

**Q.** And the LC50 (concentration killing 50% of cells) [4]?
**A.** > 100 µM

**Q.** What about the TGI [4] of the same compound?
**A.** > 100 µM

**Q.** And the GI50 [5]?
**A.** 5.99 µM

**Q.** And the LC50 (concentration killing 50% of cells) [5]?
**A.** > 100 µM

**Q.** What about the TGI [5] of the same compound?
**A.** 40 µM

**Q.** What about the GI50 [6] of the same compound?
**A.** 13.1 µM

**Q.** And the TGI [6]?
**A.** > 100 µM

**Q.** And the CC50 [6, 31]?
**A.** > 100 µM

**Q.** What about the GI50 [7] of the same compound?
**A.** 20.9 µM

**Q.** What about the LC50 (concentration killing 50% of cells) [7] of the same compound?
**A.** > 100 µM

**Q.** What about the TGI [7] of the same compound?
**A.** > 100 µM

**Q.** And the GI50 [8]?
**A.** 3.71 µM

**Q.** And the TGI [8]?
**A.** 17.6 µM

**Q.** What about the CC50 [8, 31] of the same compound?
**A.** 65.1 µM

**Q.** What about the GI50 [9] of the same compound?
**A.** 97.6 µM

**Q.** What about the TGI [9] of the same compound?
**A.** > 100 µM

**Q.** What about the CC50 [9, 31] of the same compound?
**A.** > 100 µM

**Q.** And the GI50 [10]?
**A.** 75 µM

**Q.** What about the LC50 [10] of the same compound?
**A.** > 100 µM

**Q.** What about the TGI [10] of the same compound?
**A.** > 100 µM

**Q.** What about the GI50 [11] of the same compound?
**A.** 29 µM

**Q.** And the LC50 [11]?
**A.** > 100 µM

**Q.** And the TGI [11]?
**A.** > 100 µM

**Q.** What about the GI50 [12] of the same compound?
**A.** 59.1 µM

**Q.** And the LC50 (concentration killing 50% of starting cells) [12]?
**A.** > 100 µM

**Q.** And the TGI [12]?
**A.** > 100 µM

**Q.** And the GI50 [13]?
**A.** 21.4 µM

**Q.** And the LC50 [13]?
**A.** > 100 µM

**Q.** And the TGI [13]?
**A.** 85.4 µM

**Q.** What about the GI50 [14] of the same compound?
**A.** 870 nM

**Q.** And the LC50 [14]?
**A.** > 100 µM

**Q.** What about the TGI [14] of the same compound?
**A.** > 100 µM

**Q.** What about the GI50 [15] of the same compound?
**A.** 2600 nM

**Q.** What about the LC50 [15] of the same compound?
**A.** > 100 µM

**Q.** And the TGI [15]?
**A.** > 100 µM

**Q.** What about the GI50 [16] of the same compound?
**A.** 800 nM

**Q.** And the LC50 (concentration killing 50% of cells vs time zero) [16]?
**A.** > 100 µM

**Q.** What about the TGI [16] of the same compound?
**A.** > 100 µM

**Q.** What about the GI50 [17] of the same compound?
**A.** 17 µM

**Q.** And the LC50 (50% lethal concentration) [17]?
**A.** > 100 µM

**Q.** And the TGI [17]?
**A.** > 100 µM

**Q.** What about the GI50 [18] of the same compound?
**A.** 21.6 µM

**Q.** What about the LC50 (concentration killing 50% of cells) [18] of the same compound?
**A.** > 100 µM

**Q.** What about the TGI [18] of the same compound?
**A.** > 100 µM

**Q.** And the GI50 [19]?
**A.** 3.09 µM

**Q.** And the LC50 [19]?
**A.** > 100 µM

**Q.** What about the TGI [19] of the same compound?
**A.** > 100 µM

**Q.** What about the GI50 [20] of the same compound?
**A.** 32.6 µM

**Q.** And the LC50 (concentration killing 50% of cells) [20]?
**A.** > 100 µM

**Q.** And the TGI [20]?
**A.** > 100 µM

**Q.** What about the GI50 [21] of the same compound?
**A.** 11.1 µM

**Q.** What about the LC50 [21] of the same compound?
**A.** > 100 µM

**Q.** And the TGI [21]?
**A.** > 100 µM

**Q.** What about the GI50 [22] of the same compound?
**A.** 2680 nM

**Q.** What about the LC50 (concentration giving 50% net cell kill) [22] of the same compound?
**A.** > 100 µM

**Q.** What about the TGI [22] of the same compound?
**A.** > 100 µM

**Q.** And the GI50 [23]?
**A.** 720 nM

**Q.** What about the LC50 (concentration giving 50% net cell kill) [23] of the same compound?
**A.** > 100 µM

**Q.** And the TGI [23]?
**A.** > 100 µM

**Q.** What about the GI50 [24] of the same compound?
**A.** 2720 nM

**Q.** And the TGI [24]?
**A.** > 100 µM

**Q.** What about the CC50 [24, 31] of the same compound?
**A.** > 100 µM

**Q.** And the GI50 [25]?
**A.** 540 nM

**Q.** And the TGI [25]?
**A.** > 100 µM

**Q.** And the CC50 [25, 31]?
**A.** > 100 µM

**Q.** And the GI50 [26]?
**A.** 14.2 µM

**Q.** And the TGI [26]?
**A.** > 100 µM

**Q.** And the CC50 [26, 31]?
**A.** > 100 µM

**Q.** What about the GI50 [27] of the same compound?
**A.** 270 nM

**Q.** And the LC50 [27]?
**A.** 23 µM

**Q.** What about the TGI [27] of the same compound?
**A.** 1210 nM

**Q.** What about the GI50 [28] of the same compound?
**A.** 1910 nM

**Q.** And the LC50 (concentration giving 50% net cell kill) [28]?
**A.** > 100 µM

**Q.** What about the TGI [28] of the same compound?
**A.** > 100 µM

**Q.** And the GI50 [29]?
**A.** 1960 nM

**Q.** What about the LC50 (concentration killing 50% of starting cells) [29] of the same compound?
**A.** > 100 µM

**Q.** And the TGI [29]?
**A.** > 100 µM

**Q.** And the GI50 [30]?
**A.** 4.15 µM

**Q.** What about the LC50 [30] of the same compound?
**A.** > 100 µM

**Q.** And the TGI [30]?
**A.** 31 µM
